Source: ChEMBL document CHEMBL4673221, “Furanoflavones pongapin and lanceolatin B blocks the cell cycle and induce senescence in CYP1A1-overexpressing breast cancer cells” (Bioorg Med Chem, 2018)
pEC50, pIC50: −log10 of the molar value. Active and inactive are the calls of the source. The calls are words filed in the database; no cut-off is given here.

What was measured:
Cytochrome P450 2B6 = molecular target: T1, Cytochrome P450 2B6 (Homo sapiens, UniProt P20813); test: Inhibition of human CYP2B6 expressed in Sacchrosomes by fluorescence based assay; type: ADME
T1 sequence (P20813 whole entry): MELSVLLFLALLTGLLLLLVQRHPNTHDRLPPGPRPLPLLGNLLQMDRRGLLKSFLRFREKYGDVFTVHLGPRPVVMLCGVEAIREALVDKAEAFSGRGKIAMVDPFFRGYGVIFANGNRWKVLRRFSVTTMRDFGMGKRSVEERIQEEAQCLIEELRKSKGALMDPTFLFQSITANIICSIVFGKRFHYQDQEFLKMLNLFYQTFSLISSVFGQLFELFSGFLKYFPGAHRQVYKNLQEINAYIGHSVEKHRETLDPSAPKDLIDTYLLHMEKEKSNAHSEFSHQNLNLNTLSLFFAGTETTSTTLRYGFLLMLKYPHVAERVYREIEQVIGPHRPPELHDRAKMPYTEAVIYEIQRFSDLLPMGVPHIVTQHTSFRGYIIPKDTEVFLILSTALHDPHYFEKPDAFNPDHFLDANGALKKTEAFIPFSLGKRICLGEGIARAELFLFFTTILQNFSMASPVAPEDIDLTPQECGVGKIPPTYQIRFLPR

Cytochrome P450 2C9 = Cytochrome P450 2C9 (Homo sapiens, UniProt P11712); test: Inhibition of human CYP2C9 expressed in Sacchrosomes using 3-cyano-7-ethoxycoumarin as substrate by fluorescence based assay; type: ADME
MCF7 [1] = test: Antiproliferative activity against human MCF-7 cells overexpressing CYP1A1 assessed as reduction in cell viability; type: functional, cell-based
In short: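 MCF-7 cells transfected with pcDNA3.1/CYP1A1 and selected in G418 (1 mg/mL, then […]) to give the stable MCF7-1A1 line. CYP1A1 expression was confirmed by Western blot and 7-ethoxyresorufin enzyme assay. The line was subcloned repeatedly. The reported value is the EC50 for inhibition of proliferation.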

Cytochrome P450 1A1 = molecular target: T2, Cytochrome P450 1A1 (Homo sapiens, UniProt P04798); test: Inhibition of human CYP1A1 expressed in HEK293 cells assessed as reduction in CYP1A1 mediated […] induced-toxicity by measuring EC50 at 3 times of IC50 concentration by MTT assay relative to control; type: cell-based; set-up: scale not given: the % may be the effect or the level left
T2 sequence (P04798 whole entry): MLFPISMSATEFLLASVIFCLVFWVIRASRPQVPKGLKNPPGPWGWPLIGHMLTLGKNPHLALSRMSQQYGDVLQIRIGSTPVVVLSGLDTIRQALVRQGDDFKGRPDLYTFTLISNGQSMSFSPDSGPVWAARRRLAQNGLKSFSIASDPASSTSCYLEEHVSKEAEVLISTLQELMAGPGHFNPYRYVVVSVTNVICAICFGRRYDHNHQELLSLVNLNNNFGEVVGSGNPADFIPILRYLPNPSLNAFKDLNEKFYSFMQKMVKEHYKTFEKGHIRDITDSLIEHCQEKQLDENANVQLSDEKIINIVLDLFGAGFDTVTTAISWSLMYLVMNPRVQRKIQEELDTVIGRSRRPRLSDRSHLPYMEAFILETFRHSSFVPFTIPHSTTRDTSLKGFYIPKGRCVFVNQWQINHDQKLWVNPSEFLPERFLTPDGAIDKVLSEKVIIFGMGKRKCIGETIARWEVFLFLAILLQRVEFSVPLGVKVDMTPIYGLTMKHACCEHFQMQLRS
In short: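 Adherent HEK293 cells transfected with pcDNA3.1/hCYP1A1 were exposed to B[a]P over 0.05–100 µM, with inhibitor at 3x its IC50 from the suspension HEK293-CYP1A1 assay. The EC50 of B[a]P for cell growth inhibition was derived. Cells transfected with empty plasmid were used for comparison. Values are mean and SD of three independent experiments.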

MCF7 [2] = test: Cell cycle arrest in human MCF-7 cells over expressing CYP1A1 assessed as down regulation of CyclinD1 after 24 hrs by western blotting assay; type: functional, cell-based
In short: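 Cyclin D1 was detected by Western blot, with β-tubulin as loading control. Untreated cells served as control.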

Cytochrome P450 2C18 = molecular target: T3, Cytochrome P450 2C18 (Homo sapiens, UniProt P33260); test: Inhibition of human CYP2C18 expressed in Sacchrosomes by fluorescence based assay; type: ADME
T3 sequence (P33260 whole entry): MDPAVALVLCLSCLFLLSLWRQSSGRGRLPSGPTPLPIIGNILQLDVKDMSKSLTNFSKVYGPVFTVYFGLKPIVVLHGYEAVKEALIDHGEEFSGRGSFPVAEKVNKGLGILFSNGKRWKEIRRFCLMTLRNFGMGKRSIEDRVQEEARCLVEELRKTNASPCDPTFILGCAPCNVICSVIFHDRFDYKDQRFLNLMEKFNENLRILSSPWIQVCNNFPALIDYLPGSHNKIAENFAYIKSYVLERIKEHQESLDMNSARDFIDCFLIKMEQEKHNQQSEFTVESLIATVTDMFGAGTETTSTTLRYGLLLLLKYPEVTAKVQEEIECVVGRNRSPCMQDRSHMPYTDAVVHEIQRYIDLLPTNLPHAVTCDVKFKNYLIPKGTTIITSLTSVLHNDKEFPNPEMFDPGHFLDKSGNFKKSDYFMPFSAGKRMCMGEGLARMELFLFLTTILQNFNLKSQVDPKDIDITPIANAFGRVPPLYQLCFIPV

MCF7 [3] = test: Induction of cell cycle arrest in human MCF7 over expressing CYP1A cells assessed as accumulation at G2/M phase incubated for 24 hrs by PI staining based flow cytometric analysis (reference value: 22.6%); type: functional
Homo sapiens = species on record: Homo sapiens; test: Selectivity ratio IC50 for inhibition of human CYP1B1 expressed in HEK293 cells toIC50 for Inhibition of CYP1A1 expressed in HEK293 cells; type: cell-based
MCF7 [4] = test: Induction of cellular senescence in human MCF7 cells over expressing CYP1A assessed as increase in beta-gal-positive cells at 2 times of EC50 concentration incubated for 96 hrs by microscopic assay relative to control; type: functional
In short: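 MCF7-1A1 cells were seeded at 25,000 per well and stabilised for 24 h, then treated for 96 h. Cells were fixed for 10 min at room temperature and stained for β-galactosidase at 37 °C without CO2 for 48 h. The percentage of blue-stained cells was counted by phase-contrast microscopy against untreated cultures.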

Chain of Cytochrome P450 2C9 (P11712 whole entry): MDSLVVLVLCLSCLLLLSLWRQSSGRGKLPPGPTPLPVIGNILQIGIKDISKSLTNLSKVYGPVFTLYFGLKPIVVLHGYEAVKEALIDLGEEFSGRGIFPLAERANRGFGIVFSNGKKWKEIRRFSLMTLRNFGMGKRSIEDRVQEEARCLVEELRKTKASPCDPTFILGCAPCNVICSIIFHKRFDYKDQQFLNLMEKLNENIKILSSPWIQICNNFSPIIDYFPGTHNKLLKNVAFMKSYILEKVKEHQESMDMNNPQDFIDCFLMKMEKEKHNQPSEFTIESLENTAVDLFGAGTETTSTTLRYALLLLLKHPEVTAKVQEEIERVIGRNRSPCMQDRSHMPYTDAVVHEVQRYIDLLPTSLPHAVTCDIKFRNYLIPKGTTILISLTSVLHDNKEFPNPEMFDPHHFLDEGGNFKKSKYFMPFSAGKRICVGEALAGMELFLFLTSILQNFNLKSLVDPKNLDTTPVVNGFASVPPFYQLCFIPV

| SMILES | pIC50 (Cytochrome P450 2B6) | pIC50 (Cytochrome P450 2C9) | pEC50 (MCF7 [1]) | Activity (Cytochrome P450 1A1) | Activity (MCF7 [2]) | pIC50 (Cytochrome P450 2C18) | Activity (MCF7 [3]) | Ratio IC50 (Homo sapiens) | Activity (MCF7 [4]) |
| --- | --- | --- | --- | --- | --- | --- | --- | --- | --- |
| O=c1cc(-c2ccccc2)oc2c1ccc1occc12 [LANCEOLATIN B] | < 4.70 | < 4.70 | 6.15 | 100% | Active | < 4.70 | 9.2% | 19.5 | 60% |
| COc1c(-c2ccc3c(c2)OCO3)oc2c(ccc3occc32)c1=O [PONGAPIN] | < 4.70 | < 4.70 | 6.22 | 100% | Active | < 4.70 | 8.3% | 53 | 60% |
